Compounds with a hit are over-represented: about 3.7% of the library has one in this group of screens.
Kir21 block: Kir2.1 (mouse) channel inhibition; P35561; HEK293-Kir2.1, FluxOR thallium flux fluorescence; hits give low values; B-score at 10 µM; hit rate 0.85% among 310,000; AID 1672;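 active = fluorescence ratio B-score at or below minus 3 SD of library scores, with starting-brightness B-score within 2 SD, cut at about -4.2 in these data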;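 note: channel flux triggered by added potassium and thallium sulfate stimulus; B-score of peak minus minimum fluorescence over baseline after thallium stimulus; more negative B-score means stronger Kir2.1 block with less thallium influx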
KCNQ1 pot: human KCNQ1 channel potentiation or activation; P51787; CHO-K1 KCNQ1, thallium flux FluxOR fluorescence; hits give high values; B-score at 10 µM; hit rate 0.35% among 310,000; AID 2648;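 active = fluorescence ratio B-score, a plate-corrected score, at least three library SD, with initial intensity B-score within 5 SD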
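Test system: CHO-K1 cells stably expressing KCNQ1 / Medium: assay buffer / Also added: depolarizing K+/Tl+ stimulus, K2SO4 and Tl2SO4 each 12.5 mM in 5x stock / Incubation: 90 min dye loading and 20 min compound exposure, both at room temperature / Signal: thallium influx via FluxOR fluorescence, kinetic imaging / Evaluation: B score of baseline-normalized fluorescence ratio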
KCNK3 block: human KCNK3 channel inhibition, primary screen; O14649; AID 602410; B-score at 10 µM; CHO-KCNK3 thallium flux, FluxOR fluorescence; hits give low values; hit rate 0.84% among 340,000;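 active = B-score under library mean minus 4 SD, starting fluorescence ratio at most library mean plus 5 SD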;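 note: more negative B-score means stronger inhibition of thallium flux through KCNK3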
KCNK9 inh: blocks the human KCNK9 two-pore domain potassium channel; HEK293 KCNK9, FluxOR thallium flux fluorescence; hits give low values; B-score at 10 µM; hit rate 1.2% among 310,000;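 active = ratio B-score over 3 SD below the library mean, with starting fluorescence within 5 SD of its mean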;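 note: negative B-score means less thallium flux so channel inhibition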
hERG protect: hERG (human) protection from proarrhythmic block; Q12809; CHO-hERG, FluxOR thallium flux, dofetilide IC70 present; activation (rescue from dofetilide block), less the hit threshold, % at 10 µM; hit rate 0.51% among 310,000;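 active = activation above the mean of controls blocked by dofetilide plus 5 SD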;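 note: thallium influx through hERG after potassium depolarization seen as dye fluorescence rise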
Target sequence (Q12809 whole entry, looked up): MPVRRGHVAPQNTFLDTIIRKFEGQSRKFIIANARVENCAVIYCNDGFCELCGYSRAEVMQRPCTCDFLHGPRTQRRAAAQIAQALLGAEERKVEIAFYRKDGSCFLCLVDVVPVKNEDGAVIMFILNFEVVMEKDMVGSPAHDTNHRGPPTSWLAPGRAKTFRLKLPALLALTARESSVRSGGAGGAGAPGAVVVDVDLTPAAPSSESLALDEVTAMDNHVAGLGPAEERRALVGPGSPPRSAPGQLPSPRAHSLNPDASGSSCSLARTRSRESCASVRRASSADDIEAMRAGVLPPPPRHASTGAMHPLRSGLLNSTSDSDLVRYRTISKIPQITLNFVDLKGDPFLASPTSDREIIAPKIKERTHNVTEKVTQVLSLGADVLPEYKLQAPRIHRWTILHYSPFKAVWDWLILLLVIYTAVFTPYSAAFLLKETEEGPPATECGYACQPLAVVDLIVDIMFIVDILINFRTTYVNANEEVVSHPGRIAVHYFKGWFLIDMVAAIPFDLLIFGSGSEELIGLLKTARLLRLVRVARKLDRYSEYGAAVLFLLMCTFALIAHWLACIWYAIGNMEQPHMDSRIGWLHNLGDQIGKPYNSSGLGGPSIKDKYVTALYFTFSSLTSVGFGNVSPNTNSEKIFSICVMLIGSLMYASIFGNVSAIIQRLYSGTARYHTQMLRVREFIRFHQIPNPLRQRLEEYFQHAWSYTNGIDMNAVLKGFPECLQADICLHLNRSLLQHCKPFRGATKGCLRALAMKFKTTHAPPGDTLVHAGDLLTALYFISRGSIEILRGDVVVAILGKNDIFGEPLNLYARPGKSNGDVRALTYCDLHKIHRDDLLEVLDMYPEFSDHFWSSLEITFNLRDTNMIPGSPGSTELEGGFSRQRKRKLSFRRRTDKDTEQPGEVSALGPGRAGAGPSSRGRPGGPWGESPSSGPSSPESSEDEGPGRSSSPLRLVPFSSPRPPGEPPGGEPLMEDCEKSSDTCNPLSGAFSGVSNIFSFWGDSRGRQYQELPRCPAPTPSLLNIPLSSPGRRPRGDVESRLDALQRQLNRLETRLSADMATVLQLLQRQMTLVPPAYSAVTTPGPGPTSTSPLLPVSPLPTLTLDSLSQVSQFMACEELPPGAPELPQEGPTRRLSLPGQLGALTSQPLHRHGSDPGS
KCNQ1 block: blocks the human KCNQ1 potassium channel. B-score at 10 µM. P51787. CHO-K1 KCNQ1, FluxOR thallium flux fluorescence; hits give high values. hit rate 1.3% among 310,000;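 active = compounds whose thallium flux B-score, printed positive for inhibition, exceeds three library SD while starting fluorescence stays within three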;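 note: channel opened by potassium depolarization with thallium stimulus after 20 min compound exposure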
KCNK3 inh conf: human KCNK3 channel inhibition, confirmation assay | shares compounds with KCNK3 block | CHO-KCNK3 thallium flux, FluxOR fluorescence; 0% buffer, 100% carvedilol maximal block | ratio percent of control, % at 10 µM | hit rate 99% among 2,400 | AID 651638;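 active = ratio percent of control, averaged over triplicates, above buffer control mean plus 5 SD, cut at about 64% in these data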;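 note: ratio is the fluorescence rise from min to max over baseline after thallium stimulus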
KCNK3 uninduced: activity in cells without induced KCNK3 expression. thallium flux ratio (lower = more inhibition) at 10 µM. non-induced KCNK3 parental cells, FluxOR thallium flux; hits give low values. shares compounds with KCNK3 block. AID 651747. hit rate 40% among 2,400;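 active = thallium flux ratio, averaged over three wells, more than 5 SD below the buffer control mean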;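 note: host cells are CHO cells without KCNK3 induction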
Numbers stand for hits; - = inactive; . = no result given.

SMILES	Kir21 block	KCNQ1 pot	KCNK3 block	KCNK9 inh	hERG protect	KCNQ1 block	KCNK3 inh conf	KCNK3 uninduced
COc1ccc(C(C)=O)cc1COC(=O)CNC(=O)c1ccc(F)cc1	-	-	-	-	-	-	.	.
O=C(/C(=C\c1ccccc1)c1nc2ccccc2[nH]1)c1ccc(Cl)cc1	-	-	-	-	-	-	.	.
N#Cc1nc(COc2ccccc2F)oc1NCCc1ccccc1	-	-	-10	-	-	-	102	-
CCn1c(=NC(=O)CN2C(=O)CCC2=O)sc2c(OC)ccc(OC)c21	-	-	-	-	-	-	.	.
CSc1cccc(NC(N)=O)c1	-	-	-	-	-	-	.	.
Cc1sc2nc(SCc3nnc(-c4cccs4)o3)n(C3CCCC3)c(=O)c2c1C	-	-	-11.7	-	-	8	79.3	-
O=C(Nc1ccccc1)OCCCCOC(=O)Nc1ccccc1	.	.	-	.	.	.	.	.
COc1ccc(C)cc1NC(=O)c1cc2ccccc2cc1OCC(=O)NCc1ccco1	-	-	-13.7	-	-	-	109.0	-
COc1ccc(-c2ccc(C3C(C#N)=C(N)Oc4n[nH]c(C)c43)o2)cc1 (stereo unspecified)	-	-	-11	-	-	-	89	-
CC(Nc1nc(-c2cccnc2)nc2ccccc12)c1ccc(F)cc1 (stereo unspecified)	-	-	-16.9	-7.86	-	8	125.0	-
COc1cc(Cl)c(C)cc1NC(=O)CSc1ccccc1	-	-	-9.4	-	-	-	113	-
CCCCN(C)Cc1cc(=O)oc2ccc3ccccc3c12	-	-	-9.29	-	-	-	120.0	0.146
O=C1SC(SC(=Nc2ccccc2)Nc2ccccc2)C(=O)N1c1ccccc1 (stereo unspecified)	-	-	-	-	-	-	.	.
Cc1ccc(S(=O)(=O)N(CC(=O)NCCC2=CCCCC2)Cc2ccccc2F)cc1	-	-	-9.4	-	-	-	116	-
CN(C)c1ccc(C=c2c3ccccc3n3c2c2c([n+]3C)CCCC2)cc1	.	.	-12.6	.	.	.	171.3	0.0713
COc1cc(C(=O)NCC(=O)OCc2ccc(F)cc2)cc(OC)c1OC	.	.	-	.	.	.	.	.
CCCS(=O)(=O)N1CCCC(C(=O)NCc2ccc(C)cc2)C1 (stereo unspecified)	-	-	-	-	-	-	.	.
COc1ccc(N2CCN(C(=O)CSc3nnc(-c4ccco4)n3C)CC2)cc1	-	-	.	-	-	-	.	.
COc1ccc(O)c(C(=O)c2cnn(-c3ccc(Cl)cc3)c2)c1	-	-	-11.6	-	-	-	91.7	-
CC(C)(C)OC(=O)NCCCCCc1nnc(SCc2cccc(F)c2)o1	-	-	-	-	-	-	.	.
N#Cc1cccnc1N1CCN(C(=O)c2ccco2)CC1	-	-	-	-	-	-	.	.
Cc1c(C(=O)N2CCN(c3ccc(C(F)(F)F)cn3)CC2)oc2ccccc12	-	-	-12	-	-	-	135	0.15
COC(=O)C1=C(C)N(C2CCCCC2)C(=O)/C1=C\c1cccs1	-	-	-9.8	-	-	-	98.0	0.139
CCc1nc(Nc2ccccc2OC)c2oc3ccccc3c2n1	-	-	-9.2	-	-	-	116	0.14
O=C(NC12CC3CC(CC(C3)C1)C2)N1CCN(c2nc(-c3ccccc3)cs2)CC1	-	-	-	-6.7	-	-	104	-
SMILES	Kir21 block	KCNQ1 pot	KCNK3 block	KCNK9 inh	hERG protect	KCNQ1 block	KCNK3 inh conf	KCNK3 uninduced
Cc1cc(O)c(C(C)C)cc1NC(=O)c1cccc(Cl)c1	-	-	-9.04	-	-	-	109.3	-
CCOc1ccc(CN(C)C(=O)c2ccc(S(=O)(=O)N(C)c3ccccc3OC)cc2)cc1	.	.	-	.	.	.	.	.
CCCN1C(=S)c2ccccc2C1c1ccccc1 (stereo unspecified)	-	-	-11	-	-	-	121	0.15
O=S(=O)(c1ccccc1)N1CCN(Cc2c(O)ccc3ccccc23)CC1	.	.	-	.	.	.	.	.
O=C(Nc1cccc(NC(=O)c2cccs2)c1)c1cccnc1	-	-	-9.3	-	-	-	89	-
O=C(c1ccccc1Cc1ccccc1)N1CCN(S(=O)(=O)c2ccccc2[N+](=O)[O-])CC1	-	-	-	-	-	-	.	.
CC1CCCN(C(=O)c2ccc(Cl)c(S(=O)(=O)N3CCCCCC3)c2)C1 (stereo unspecified)	.	.	-	.	.	.	.	.
Cc1ccccc1NC(=S)N(Cc1ccco1)C(C)c1cccs1 (stereo unspecified)	-	-	-	-	-	-	.	.
CCOc1ccc(N(CC(=O)Nc2cccc(Br)c2)S(C)(=O)=O)cc1	-	-	-	-	-	-	.	.
COc1ccccc1OCC(=O)N/N=C/c1c(O)ccc2ccccc12	-	-	-10	-8.6	-	-	132	-
CC(O)CN1C(=O)C(CC(=O)Nc2ccc(Cl)cc2)SC1=Nc1ccccc1 (stereo unspecified)	-	-	-9.5	-	-	-	110	-
CN(CC(=O)Nc1ccc(F)cc1Cl)Cc1cccs1	-	-	-9.55	-	-	-	84.7	-
CCOC(=O)c1oc2ccc(S(=O)(=O)n3nc(-c4ccccc4)cc3N)cc2c1C	-	-	-	-	-	-	.	.
CNC(=S)NCc1ccc2[nH]c3c(c2c1)CCCC3	-	-	-	-	-	-	.	.
C/C(=N\Nc1ccc([N+](=O)[O-])cc1[N+](=O)[O-])C(C)C(C)C (stereo unspecified)	-	-	-9.2	-	-	8	93	0.14
CN(C)/C=C1/Sc2ccccc2C1=O	-	-	-	-	-	-	.	.
COCCCn1c(=O)c2ccccc2n(Cc2cccc(C)c2)c1=O	-	-	-	-	-	-	.	.
N#Cc1nc(COc2ccc(Br)cc2)oc1N1CCCCCC1	-	-	-15	-	-	-	82	-
COc1ccc(-c2csc3ncnc(N4CCN(c5ccc(OC)cc5)CC4)c23)cc1	-	-	-11	-	-	-	92.0	-
COc1ccccc1NC(=O)c1ccc2c(c1)N(CC(=O)NC(C)C)C(=O)C(C)(C)O2	-	-	-	-	-	-	.	.
CCOC(=O)C1C(=O)C=C(c2ccc(Br)cc2)CC1c1ccco1 (stereo unspecified)	-	-	-	-	-	-	.	.

Source: PubChem
